Several values for one entry are separate records, joined by “and”; a condition that tells them apart may be missing. Equal values may be shown once. Read-outs that look alike come from different tables or passages of the source.
Tests used:
URAT1 = settings: read-out: half-maximal inhibitory constant in inhibiting URAT1; cited from earlier work
[1] = format: in vivo, human; settings: for AUC0–∞, GLSMR (90% CI) versus normal renal function group / Cmax, GLSMR (90% CI) versus normal renal function group: plasma; for AUC0–∞, GLSMR (90% CI) versus normal renal function group / Cmax, GLSMR (90% CI) versus normal renal function group / CL/F, GLSMR (90% CI) versus normal renal function group / Increase in AUC0–∞ compared to subjects with normal renal function / Increase in Cmax compared to subjects with normal renal function: verinurad 15 mg; for CL/F total body clearance, GM (95% CI): verinurad 15 mg single oral dose, fasted
Procedure, shortened: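 Males aged 18–85 y with sUA 4.5–10 mg/dl, grouped by Cockcroft-Gault eCrCl (normal ≥90, mild 60–<90, moderate 30–<60, severe 15–<30 ml/min). Normal group matched for age and BMI. Single 15 mg dose. Serial blood sampled up to 72 h post-dose; plasma acidified. Parent and metabolites measured by validated LC-MS/MS. Non-compartmental parameters, ln-transformed, fixed-effects model, geometric mean ratios with 90% CI versus normal.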

Plasma protein binding = format: in vitro ADME; settings: human
serum urate (sUA) = assay: Serum urate; format: in vivo, human; settings: verinurad 15 mg; all groups
Procedure, shortened: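 Single 15 mg dose. Serial serum sampled on Day −1 (baseline) and Day 1 at preset times up to 72 h post-dose. Urate measured enzymatically. Percent change from baseline time-matched to Day −1, with maximal and mean changes derived per renal-function group.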

[2] = Urinary pharmacokinetics after single oral verinurad 15 mg; format: in vivo, human; settings: for fe0–72 fraction of drug excreted in urine unchanged from time zero to 72 h, GM (95% CI): verinurad 15 mg single oral dose; for CLR0–72, GLSMR (90% CI) versus normal renal function group / Decrease in renal clearance (CLR0-72) versus normal renal function: verinurad 15 mg
Procedure, shortened: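 Single 15 mg dose given to males grouped by Cockcroft-Gault creatinine clearance. Total-catch urine collected at 6–12 h intervals to 72 h post-dose. Parent and metabolites quantified by validated LC-MS/MS, with the acyl-glucuronide hydrolysed by 2 M KOH and measured as total aglycone. Renal clearance and fraction excreted unchanged over 0–72 h. Ln-transformed parameters compared with the normal group by fixed-effects model; geometric mean ratios with 90% CI.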

[3] = humans, cited from earlier work
sUA = settings: doses as low as; cited from earlier work
Safety assessments = format: in vivo, human; settings: for Number of adverse events / Subjects with adverse events, n (%): treatment-emergent; for Number of adverse events / Subjects with adverse events, n (%) / Number of adverse events of mild severity / Number of adverse events of moderate severity / Severe/life-threatening adverse events / Subjects with adverse events of mild severity, n (%) / Subjects with adverse events of moderate severity, n (%): verinurad 15 mg
Procedure, shortened: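 Males with normal or impaired renal function were housed in the study centre from Day −2 until final procedures after a single 15 mg dose. Assessments covered adverse events (MedDRA v17.0), clinical laboratory tests, vital signs, ECGs and physical examinations. Clinically relevant laboratory abnormalities were graded for severity by the investigator using Rheumatology Common Toxicity Criteria v2.0.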

urinary uric acid = assay: Urinary uric acid pharmacodynamics after verinurad 15 mg; format: in vivo, human; settings: for AeUR,0–24 h amount of urinary uric acid recovered in urine, mean (SD) / FEUA,0–24 h fractional excretion of uric acid, mean (SD) / ReUR,0–24 h rate of urinary uric acid excretion, mean (SD): following verinurad 15 mg
Procedure, shortened: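 Total-catch urine collected at 6–12 h intervals to 72 h after a single 15 mg dose, with a Day −1 baseline. Urate and creatinine in serum and urine measured by enzymatic method.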

[4] = moderate renal impairment (N = 7)
[5] = severe renal impairment (N = 7)
[6] = moderate renal impairment (N = 8)
[7] = verinurad 15 mg single dose, all groups

## CC(C)(Sc1ccncc1-c1ccc(C#N)c2ccccc12)C(=O)O [Verinurad]
URAT1
  IC50: 36 nM
[1]; mild renal impairment
  AUC0–∞, GLSMR (90% CI) versus normal renal function group: 124% (88.8–173)
  Cmax, GLSMR (90% CI) versus normal renal function group: 153% (115–203)
  CL/F, GLSMR (90% CI) versus normal renal function group: 80.8% (57.9–113)
  Increase in AUC0–∞ compared to subjects with normal renal function: 24%
  Increase in Cmax compared to subjects with normal renal function: 53%
[1]; moderate renal impairment
  AUC0–∞, GLSMR (90% CI) versus normal renal function group: 248% (168–366)
  Cmax, GLSMR (90% CI) versus normal renal function group: 173% (131–230)
  CL/F, GLSMR (90% CI) versus normal renal function group: 40.3% (27.3–59.5)
  Increase in AUC0–∞ compared to subjects with normal renal function: 148%
  Increase in Cmax compared to subjects with normal renal function: 73%
[1]; severe renal impairment
  AUC0–∞, GLSMR (90% CI) versus normal renal function group: 230% (146–363)
  Cmax, GLSMR (90% CI) versus normal renal function group: 228% (155–336)
  CL/F, GLSMR (90% CI) versus normal renal function group: 43.5% (27.5–68.7)
  Increase in AUC0–∞ compared to subjects with normal renal function: 130%
  Increase in Cmax compared to subjects with normal renal function: 128%
[1]; mild renal impairment (N = 8)
  CL/F total body clearance, GM (95% CI): 74.8 (53.7–104) L/h
[1]; [4]
  CL/F total body clearance, GM (95% CI): 37.3 (23.7–58.9) L/h
[1]; normal renal function (N = 8)
  CL/F total body clearance, GM (95% CI): 92.6 (68.7–125) L/h
[1]; [5]
  CL/F total body clearance, GM (95% CI): 40.3 (22.6–71.7) L/h
Plasma protein binding
  fraction unbound: 0.013 to 0.024
Serum urate (sUA)
  Time post-dose at which maximal percent change in sUA occurred: approximately 12 h
[2]; [4]
  fe0–72 fraction of drug excreted in urine unchanged from time zero to 72 h, GM (95% CI): 1.05 (0.561–1.96) %
[2]; normal renal function (N = 8)
  fe0–72 fraction of drug excreted in urine unchanged from time zero to 72 h, GM (95% CI): 0.814 (0.508–1.31) %
[2]; [5]
  fe0–72 fraction of drug excreted in urine unchanged from time zero to 72 h, GM (95% CI): 0.362 (0.202–0.647) %
[2]; mild renal impairment
  CLR0–72, GLSMR (90% CI) versus normal renal function group: 95.4% (60.6–150)
  Decrease in renal clearance (CLR0-72) versus normal renal function: 5% and 4.6%
[2]; moderate renal impairment
  CLR0–72, GLSMR (90% CI) versus normal renal function group: 58.3% (30.2–113)
  Decrease in renal clearance (CLR0-72) versus normal renal function: 42%
[2]; severe renal impairment
  CLR0–72, GLSMR (90% CI) versus normal renal function group: 21.2% (13.6–32.8)
  Decrease in renal clearance (CLR0-72) versus normal renal function: 79%
[3]; ref 21
  Parent drug excreted unchanged in urine: about 2%
[3]; ref 26
  Parent drug excreted unchanged in urine: about 2%
sUA
  Lowest dose providing sUA lowering in humans: 2.5 mg
Safety assessments; control group, oropharyngeal pain and rhinorrhea
  Subjects with TEAE possibly related to verinurad: One subject
Safety assessments; mild renal impairment (N = 8)
  Number of adverse events: 3
  Subjects with adverse events, n (%): 3 (37.5%)
  Number of adverse events of mild severity: 2
  Number of adverse events of moderate severity: 1
  Severe/life-threatening adverse events: 0
  Subjects with adverse events of mild severity, n (%): 2 (25.0%)
  Subjects with adverse events of moderate severity, n (%): 1 (12.5%)
Safety assessments; [6]
  Number of adverse events: 2
  Subjects with adverse events, n (%): 1 (12.5%)
  Number of adverse events of mild severity: 1
  Number of adverse events of moderate severity: 1
  Severe/life-threatening adverse events: 0
  Subjects with adverse events of mild severity, n (%): 1 (12.5%)
  Subjects with adverse events of moderate severity, n (%): 1 (12.5%)
Safety assessments; normal renal function (N = 8)
  Number of adverse events: 5
  Subjects with adverse events, n (%): 1 (12.5%)
  Number of adverse events of mild severity: 4
  Number of adverse events of moderate severity: 1
  Severe/life-threatening adverse events: 0
  Subjects with adverse events of mild severity, n (%): 1 (12.5%)
  Subjects with adverse events of moderate severity, n (%): 1 (12.5%)
Safety assessments; [5]
  Number of adverse events: 2
  Subjects with adverse events, n (%): 2 (28.6%)
  Number of adverse events of mild severity: 1
  Number of adverse events of moderate severity: 1
  Severe/life-threatening adverse events: 0
  Subjects with adverse events of mild severity, n (%): 1 (14.3%)
  Subjects with adverse events of moderate severity, n (%): 1 (14.3%)
Safety assessments; [7]
  Adverse event-related withdrawals: no AE-related withdrawals
  Changes in laboratory values or vital signs: No clinically meaningful changes
  Serious adverse events: no serious AEs
  Tolerability: well tolerated
Urinary uric acid; mild renal impairment (N = 8)
  AeUR,0–24 h amount of urinary uric acid recovered in urine, mean (SD): 880 (225) mg
  FEUA,0–24 h fractional excretion of uric acid, mean (SD): 16.2 (5.68) %
  ReUR,0–24 h rate of urinary uric acid excretion, mean (SD): 36.6 (9.39) mg/h
Urinary uric acid; [4]
  AeUR,0–24 h amount of urinary uric acid recovered in urine, mean (SD): 707 (334) mg
  FEUA,0–24 h fractional excretion of uric acid, mean (SD): 13.0 (7.48) %
  ReUR,0–24 h rate of urinary uric acid excretion, mean (SD): 29.3 (13.8) mg/h
Urinary uric acid; normal renal function (N = 8)
  AeUR,0–24 h amount of urinary uric acid recovered in urine, mean (SD): 969 (299) mg
  FEUA,0–24 h fractional excretion of uric acid, mean (SD): 13.8 (6.24) %
  ReUR,0–24 h rate of urinary uric acid excretion, mean (SD): 40.1 (12.1) mg/h
Urinary uric acid; [5]
  AeUR,0–24 h amount of urinary uric acid recovered in urine, mean (SD): 393 (144) mg
  FEUA,0–24 h fractional excretion of uric acid, mean (SD): 12.7 (6.43) %
  ReUR,0–24 h rate of urinary uric acid excretion, mean (SD): 16.3 (6.02) mg/h
Urinary uric acid; verinurad 15 mg
  Time post-dose by which ReUR returned to baseline: ≤ 12 h

From PMC6061379 (Clinical Drug Investigation, 2018)
